From ChEMBL document CHEMBL1146725, “Discovery and SAR of potent, orally available and brain-penetrable 5,6-dihydro-4H-3-thia-1-aza-benzo[e]azulen- and 4,5-dihydro-6-oxa-3-thia-1-aza-benzo[e]azulen derivatives as neuropeptide Y Y5 receptor antagonists” (Bioorg Med Chem Lett, 2004)
pIC50: −log10 of the molar value. Several values for one entry are separate records, joined by “and”; a condition that tells them apart may be missing. Identical values can stand only once.

How the values were obtained:
Rattus norvegicus [1] = assay: (§1) Concentration (30 mg/kg, p.o.) in rat hypothalamus after 2 hours; type: ADME, organism-based; settings: in vivo, po, 2 h
In short: (§2)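 Male rats (RA238), fasted overnight, given 30 mg/kg by oral gavage (5 mL/kg) in 20% Cremophore EL/water (w/w). Plasma and hypothalamus were sampled at 2 and 6 h post-dose and levels measured by LC-MS. Values are the mean of 3-6 animals per time point, as µg/mL plasma and µg/g hypothalamus.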

[2] = as §1; type: ADME, organism-based; settings: hypothalamus, po; in short: as §2
Rattus norvegicus [3] = assay: Concentration (30 mg/kg, p.o.) in rat plasma after 6 hours; type: ADME, organism-based; settings: in vivo, po, 6 h; in short: as §2
[4] = target: T1, Neuropeptide Y receptor type 5 (Homo sapiens, UniProt Q15761); assay: In vitro binding affinity against human neuropeptide Y5 receptor
T1 sequence (Q15761 whole entry): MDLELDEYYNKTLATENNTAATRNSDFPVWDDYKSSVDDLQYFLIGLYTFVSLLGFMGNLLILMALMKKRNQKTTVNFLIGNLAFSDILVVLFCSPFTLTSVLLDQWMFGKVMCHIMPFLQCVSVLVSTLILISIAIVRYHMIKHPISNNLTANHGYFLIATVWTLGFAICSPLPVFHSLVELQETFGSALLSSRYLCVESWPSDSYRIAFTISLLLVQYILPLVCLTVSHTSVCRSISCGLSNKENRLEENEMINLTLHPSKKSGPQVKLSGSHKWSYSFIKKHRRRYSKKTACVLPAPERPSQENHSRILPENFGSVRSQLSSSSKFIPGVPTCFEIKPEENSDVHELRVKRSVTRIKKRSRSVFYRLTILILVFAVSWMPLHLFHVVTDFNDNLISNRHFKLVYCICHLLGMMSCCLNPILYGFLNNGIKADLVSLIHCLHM

Rattus norvegicus [5] = assay: (§3) Concentration (30 mg/kg, p.o.) in rat plasma after 2 hours; type: ADME, organism-based; settings: in vivo, po, 2 h; in short: as §2
[6] = as §3; type: ADME, organism-based; settings: plasma, po; in short: as §2
Rattus norvegicus [7] = assay: Concentration (30 mg/kg, p.o.) in rat hypothalamus after 6 hours; type: ADME, organism-based; settings: in vivo, po, 6 h; in short: as §2

Compound: O=C([C@@H]1CCCO1)N1CCC(CNc2nc3c(s2)CCCc2ccc(F)cc2-3)CC1
- Concentration (Rattus norvegicus [1]): 6.69 µg/g
- concentration at 2 h [2]: 6690 ng/g
- Concentration (Rattus norvegicus [3]): 0.32 µg/mL and 0.14 µg/mL
- pIC50 [4]: 8.70
- Concentration (Rattus norvegicus [5]): 1.6 µg/mL
- concentration at 2 h [6]: 1600 ng/mL
- Concentration (Rattus norvegicus [7]): 1.33 µg/g and 0.64 µg/g
